Screening results deposited in PubChem BioAssay by several laboratories.
MT1-MMP act inh: MT1-MMP (human) activation inhibition. P50281. HT1080 RFP-PRO-GFP cells, GFP/RFP ratio fluorescence, overnight; percent of plate control window, DMSO zero. GFP/RFP ratio change, % at 20 µM. actives 0.061% (n = 360,000). AID 651647;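 active means GFP/RFP ratio change of at least 30% with cell ATP level not reduced by more than half and red fluorescence within 50% of control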
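Test system: HT1080 RFP-PRO-GFP cells; Benchmarks: DMSO and RFP-L50D-GFP cell wells; Timing: cells overnight before dosing, compound overnight, 37 °C, 5% CO2; Compound: one 20 µM compound dose with 1% DMSO; Read-out: GFP/RFP fluorescence ratio.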
SKN-1 inh: blocks SKN-1 activity in C. elegans; actives 0.49% (n = 360,000); inhibition, % at 21.8 µM; C. elegans VP596 Pgst-4::GFP/RFP ratio, acrylamide-induced, 24 h;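 active means interference check ratio from 0.5 to 1.5 plus GFP to RFP signal ratio inhibition reaching or exceeding a fixed threshold, cut at about 30% in these data, passing the limit was not always enough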
TbMetRS inhib: Trypanosoma brucei MetRS inhibition; purified T. brucei MetRS, ATP depletion, Kinase-Glo luminescence; inhibition, % at 11.9 µM; actives 0.4% (n = 360,000); AID 624268;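 active means inhibition above a per-plate cutoff of the control wells' mean inhibition plus 3 SD, cut at about 5.5% in these data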
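Test system – parasite MetRS enzyme · Reagent – substrates ATP, L-methionine and bulk Escherichia coli tRNA · Doses – 11.9 µM compound single dose, 0.9% DMSO · Times – 15 min enzyme-compound preincubation, 2 h reaction, 10 min detection, 25 °C · Signal – Kinase-Glo luminescence, ATP depletion format · Controls – DMSO-only wells as low control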
PREPL inhibitor: human PREPL enzyme inhibition | Q4J6C6 | recombinant PREPL, fluorescence polarization activity-based probe | inhibition, % at 5.96 µM | actives 0.68% (n = 320,000); in the data active means inhibition above about 43%
iPSC survival up: enhancers of human iPSC single-cell survival | hiPSC single-cell survival, ATPlite luminescence; 100% = ROCK inhibitor wells, 0% = DMSO | actives 0.044% (n = 360,000) | survival enhancement, % at 20 µM; in the data active means survival enhancement above about 18%;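 further: cells exposed to compounds for 16 hours before the ATP read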
E coli Lon inh: inhibitors of E. coli Lon protease. P0A9M0. purified E. coli Lon protease, fluorescence polarization. inhibition, % at 7.94 µM. actives 0.42% (n = 360,000). AID 602123; in the data active means inhibition above about 13%, passing the limit was not always enough
eLon confirm: confirmation of E. coli Lon protease inhibitors | inhibition, % at 7.94 µM | purified E. coli Lon, fluorescence polarization | actives 31% (n = 1,400) | shares compounds with E coli Lon inh; in the data active means inhibition above about 16%
Large screens that a line does not name were inactive (follow-up assays come after a bar, where shown). Shown are actives, neighbours in structure and some others; about 1.8% of the full set was active somewhere.

C=CCNC(=O)c1cc(=O)c2ccccc2o1	none
CC(=O)N(C(C)=O)c1ccc2c(c1)OCCO2	none (no result: PREPL inhibitor)
O=C(COC(=O)Cc1cccc(F)c1)NC(=O)NC1CCCCC1	none (no result: PREPL inhibitor)
O=[N+]([O-])CC(=Nc1ccc(F)cc1)N/N=C\c1oc(O)c2ccccc12	none (no result: MT1-MMP act inh, SKN-1 inh, TbMetRS inhib, iPSC survival up, E coli Lon inh)
CC1CCCC(C)N1C(=O)COc1ccc(C(=O)Nc2ccccc2N2CCOCC2)cc1 (centres undefined)	E coli Lon inh 19.6 | eLon confirm inactive
Cc1onc(-c2ccccc2Cl)c1C(=O)NCC(=O)O	none
Cn1c(CNC(=O)Nc2ccccc2)nnc1SCc1ccccc1	none
CCOc1ccc(OCCC(=O)OCC(=O)N2CCN(S(=O)(=O)c3ccc(C)cc3C)CC2)cc1	E coli Lon inh 20.3 (no result: PREPL inhibitor) | eLon confirm inactive
O=C(O)CC(SCC(=O)Nc1ccc(S(=O)(=O)N2CCCC2)cc1)C(=O)O (centres undefined)	E coli Lon inh 17.4 | eLon confirm inactive
CC(=O)Nc1ccc(OCC(=O)NCc2ccc3c(c2)OCO3)cc1	none
O=C(Nc1ccccc1N1CCOCC1)C1=NN(c2ccccc2)C(=O)CC1	none (no result: PREPL inhibitor)
CCCc1cc(=O)[nH]c(SCC(=O)Nc2ccc(C)c(S(=O)(=O)N3CCCCC3)c2)n1	none
OC(CN1CCCCC1)c1ccc2c3c(cccc13)CC2 (centres undefined)	E coli Lon inh 70 (no result: PREPL inhibitor) | eLon confirm inactive
CCCC(=O)Nc1ccc(Nc2ccccc2)cc1	none
CC(C)c1nccn1S(=O)(=O)c1cc(Cl)ccc1Cl	none
CCCCOc1[nH]c2nc(-c3ccco3)n(Cc3ccco3)c(=N)c2c1C#N	E coli Lon inh 51.4 | eLon confirm inactive
CCCc1cc(=O)oc2cc(OCc3cc(OC)c(OC)c(OC)c3)c(Cl)cc12	none
Cc1ccccc1-n1ccnc1SCC(=O)Nc1cccc(S(=O)(=O)NC2=NCCC2)c1	E coli Lon inh 17 | eLon confirm inactive
O=C(COC(=O)CNS(=O)(=O)c1c(F)cccc1F)NC(=O)NC1CCCCC1	E coli Lon inh 26.9 | eLon confirm inactive
O=C(Nc1ccccc1)c1cc(C2CCCN(C(=O)c3ccc4c(c3)CCO4)C2)on1 (centres undefined)	none (no result: PREPL inhibitor)
Nc1ccc(-c2nc3ccc(N)cc3s2)cc1	none
Cc1ccc(/C=N/NC(=O)CCCOc2ccc(Cl)cc2Cl)cc1	none
CC(O)C(C(=O)OCc1ccc([N+](=O)[O-])cc1)N1C(=O)c2ccccc2C1=O (centres undefined)	none
O=C(NC12CC3CC(CC(C3)C1)C2)c1cc([N+](=O)[O-])ccc1N1CCOCC1	E coli Lon inh 19 | eLon confirm inactive
Cc1nn(-c2ccccc2)c(N)c1N=Nc1ccccc1	none
Cc1cccc(OCC(O)CN2C(C)(C)CC(O)CC2(C)C)c1 (centres undefined)	E coli Lon inh 14.4 | eLon confirm inactive
Cc1ccccc1OCCNc1cc(N2CCCCC2)ccc1[N+](=O)[O-]	E coli Lon inh 14.9 | eLon confirm inactive
Cn1nc(C(F)(F)F)c(-c2cccc(C(F)(F)F)c2)c1NC(=O)c1ccco1	none
Cn1cccc1C1Nc2ccccc2NC2=C1C(=O)CC(C)(C)C2 (centres undefined)	E coli Lon inh 39.4 | eLon confirm inactive
COc1ccc(/C=N/N2CCN(C)CC2)c(OC)c1OC	E coli Lon inh 20.4 | eLon confirm inactive
Clc1ccc(OCc2nc(-c3ccccn3)n[nH]2)cc1	none
O=S(=O)(c1ccc2c(c1)OCCO2)N1CCC(c2nc3ccccc3[nH]2)CC1	none
CC(C)(C)OC(=O)NC(Cc1ccccc1)C(=O)N1CCC(C(=O)NCC(=O)Nc2ccc(F)cc2)CC1 (centres undefined)	E coli Lon inh 22 | eLon confirm 43
NC(=S)Nc1cccc2cc3ccccc3cc12	E coli Lon inh 41.6 | eLon confirm 112.8
CCC(=O)N(Cc1cc2ccc(C)cc2n2nnnc12)C1CCCCC1	none
CO/N=C\CC(=O)Nc1ccc(Cl)c(Cl)c1	E coli Lon inh 17 | eLon confirm inactive
O=C(c1c[nH]c2ccccc12)N1CCN(c2ccccc2)CC1	none
CC1CCCCN1C(=O)Cn1nnc(-c2cccnc2)n1 (centres undefined)	E coli Lon inh 26 | eLon confirm inactive
CCOC(=O)C1=C(Cc2ccc(C)cc2)C(=O)c2ccccc2C1=O	none (no result: MT1-MMP act inh, SKN-1 inh, TbMetRS inhib, iPSC survival up, E coli Lon inh)
COc1ccccc1N(CC(=O)NC1CCCC1)C(=O)CCC(=O)Nc1ccccn1	E coli Lon inh 18.1 | eLon confirm inactive
O=C(NCc1ccccc1)c1cc(C2COCCN2C(=O)OCCF)on1 (centres undefined)	none (no result: PREPL inhibitor)
COc1ccc(C=Nc2cccnc2N)cc1	E coli Lon inh active | eLon confirm inactive
C(/C=C/c1ccccn1)=C\c1ccccc1	SKN-1 inh 64, E coli Lon inh 36 | eLon confirm inactive
CC1(C)C(=O)OC(C(=O)c2ccc(C(C)(C)C)cc2)C(C)(C)C1=O (centres undefined)	none
COc1ccc(NC(=O)Nc2sc(NS(=O)(=O)c3ccccc3)nc2C)cc1	E coli Lon inh 14 (no result: MT1-MMP act inh) | eLon confirm inactive
CC(c1cccnc1)N(CCN(C)C)C(=O)Nc1ccc(Cl)cc1 (centres undefined)	E coli Lon inh 14.6 | eLon confirm inactive
CC(=O)c1cc(C)ccc1OC(=O)CN1C(=O)c2ccccc2C1=O	none (no result: PREPL inhibitor)
COc1cc(OC)c(C2Nc3ccccc3NC3=C2C(=O)CC(C)(C)C3)cc1OC (centres undefined)	E coli Lon inh 17.0 | eLon confirm inactive
Cc1cccc(CN2[C@H](CO)C=CS2(=O)=O)c1	none (no result: PREPL inhibitor)
O=C(OCc1nnc(-c2ccccc2)o1)C1CCN(S(=O)(=O)c2cccs2)CC1	none
COc1ccc(C(=O)N=C2SC3CS(=O)(=O)CC3N2Cc2ccccc2)cc1OC (centres undefined)	E coli Lon inh 16 | eLon confirm inactive
CCCCN(CC)Cc1ccc(CNC(=S)Nc2cccc(F)c2)o1	none
COc1ncnc2c1NC1=C(S2)C(=NCCC(=O)O)CC(C)(C)C1	E coli Lon inh 64.8 | eLon confirm 154.0
CCOC(=O)C1CCCN(C(=O)Cc2c(C(=O)O)[nH]c3ccccc23)C1 (centres undefined)	E coli Lon inh 24.4 | eLon confirm 20.6
CC1OC2(C)OC(=N)C1(C#N)C(C#N)(C#N)C2c1ccccc1 (centres undefined)	E coli Lon inh 15 | eLon confirm inactive
C[C@H](NC(=O)C1CC(=O)N(c2ccc(F)cc2)C1)C(=O)N1CCCCC1 (some centres undefined)	E coli Lon inh 20 | eLon confirm inactive
